Data reported in ChEMBL document CHEMBL1123743, “Antisecretory activity of human, dog, and rat metabolites of fenoctimine” (J Med Chem, 1987).
Values after ≈ are worked out from the molar mass of the structure shown. Active and inactive are the calls of the source. No cut-off for these calls is given here.

Legend:
Cavia porcellus = species: Cavia porcellus; test: Anticholinergic activity was determined in vitro by measuring their effect on the acetylcholine chloride induced contraction of guinea pig ileum; type: functional
Procedure, shortened: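 Ileum was isolated from female guinea pigs (200–500 g) killed with CO2. Acetylcholine chloride was added in rising concentrations up to maximal response. Test compound was given 2 min before the agonist, with antagonism assessed against the maximal acetylcholine dose. Full concentration–response curves were run.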

Rattus norvegicus [1] = test: Antisecretory activity was evaluated in acute gastric fistula of rat after intraperitoneal administration; type: functional; settings: Stomach, ip
Rattus norvegicus [2] = test: Antisecretory activity was evaluated in acute gastric fistula of rat after peroral administration; type: functional; settings: Stomach, po
Procedure, shortened: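 Female Sprague-Dawley rats (120–160 g), food-deprived ≥18 h, given drug or vehicle (0.5% methocel) orally 1 h before surgery. Under ether anesthesia a flanged polyethylene cannula was placed in the fundic stomach. The first 30-min collection was discarded, then two 1-h samples were taken. Volume was measured and acidity titrated to pH 7 with 0.01 N NaOH. ED50 = dose giving 50% inhibition of total acid output vs controls, by least-squares regression.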

Rattus norvegicus [3] = test: Antisecretory activity was evaluated in acute gastric fistula of rat after intravenous administration; type: functional; settings: Stomach
Rattus norvegicus [4] = test: Antisecretory activity was evaluated in acute gastric fistula of rat after administration of 40 mg/kg; I=inactive; type: functional, organism-based; design: dose 40 mg/kg; settings: Stomach

SMILES | IC50 (Cavia porcellus) | ED50 (Rattus norvegicus [1]) | ED50 (Rattus norvegicus [2]) | ED50 (Rattus norvegicus [3]) | ED50 (Rattus norvegicus [4])
CCCCCCCC/N=C/N1CCC(C(c2ccccc2)c2ccc(O)cc2)CC1.O=S(=O)(O)c1ccc2ccccc2c1 (stereo not drawn) | 0.96 mg/L | 3.1 mg/kg | > 40 mg/kg |  | 
CC(O)CCCCCC/N=C/N1CCC(C(c2ccccc2)c2ccccc2)CC1 (stereo not drawn) | 1.7 mg/L (≈ 4.18 µM) |  | 8.9 mg/kg |  | 
C/C(CCCCCC/N=C\N1CCC(C(c2ccccc2)c2ccccc2)CC1)=N\O.O=S(=O)(O)c1ccc2ccccc2c1 | 4.1 mg/L | 8.8 mg/kg | 12.5 mg/kg |  | 
O=CN1CCC(C(c2ccccc2)c2ccccc2)CC1 | 21.9 mg/L (≈ 78.4 µM) |  |  |  | inactive
CN1[C@@H]2CC[C@H]1C[C@@H](OC(=O)C(CO)c1ccccc1)C2 (stereo partly drawn) [ATROPINE] | 0.0038 mg/L (≈ 0.0131 µM) |  | 1.1 mg/kg |  | 
Cl.O.O=C([O-])CCCCCCC/N=C/N1CCC(C(c2ccccc2)c2ccccc2)CC1.O=C([O-])CCCCCCC/N=C/N1CCC(C(c2ccccc2)c2ccccc2)CC1.[Zn+2] | 1.2 mg/L |  |  |  | 
CC(=O)CCCCCC/N=C/N1CCC(C(c2ccccc2)c2ccccc2)CC1 | 2.2 mg/L (≈ 5.44 µM) | 1.5 mg/kg | 10.5 mg/kg |  | 
OCCCCCC/N=C/N1CCC(C(c2ccccc2)c2ccccc2)CC1 | 0.26 mg/L (≈ 0.687 µM) | 2 mg/kg | 11.2 mg/kg | 4.5 mg/kg | 
OCCCCCCCC/N=C/N1CCC(C(c2ccccc2)c2ccccc2)CC1 | 0.29 mg/L (≈ 0.713 µM) | 0.44 mg/kg | 8.5 mg/kg | 9.7 mg/kg | 
CN/C(=N\CCSCc1nc[nH]c1C)NC#N [CIMETIDINE] |  |  | 7.6 mg/kg |  | 

Continued, in another order:

IC50 (Cavia porcellus) | SMILES | ED50 (Rattus norvegicus [1]) | ED50 (Rattus norvegicus [2]) | ED50 (Rattus norvegicus [3]) | ED50 (Rattus norvegicus [4])
0.3 mg/L | COC(=O)CCCCCCC/N=C/N1CCC(C(c2ccccc2)c2ccccc2)CC1.O=C(O)/C=C/C(=O)O |  | 10.1 mg/kg | 4.7 mg/kg | 
1.96 mg/L | CC1(CCCCCC/N=C\N2CCC(C(c3ccccc3)c3ccccc3)CC2)OCCO1.O=C(O)/C=C/C(=O)O | 0.98 mg/kg | 4.8 mg/kg |  | 
1.8 mg/L (≈ 4.61 µM) | CCCCCCCC/N=C/N1CCC(C(c2ccccc2)c2ccccc2)CC1 [FENOCTIMINE] | 0.6 mg/kg | 3.9 mg/kg | 1.1 mg/kg | 
1.9 mg/L | CCCCCCCC/N=C\N1CCC(C(c2ccccc2)c2ccc(OC)cc2)CC1.O=C(O)/C=C/C(=O)O (stereo not drawn) | 0.63 mg/kg | 15.7 mg/kg |  | 
